ChEMBL document CHEMBL2040780, “Antiarrhythmic properties of phenylpiperazine derivatives of phenytoin with α₁-adrenoceptor affinities” (Bioorg Med Chem, 2012)
Active and inactive are the calls of the source. The calls are words filed in the database; no cut-off is given here.

How the values were obtained:
Rattus norvegicus [1] = assay: Antiarrhythmic activity in iv dosed Wistar rat assessed as protection against adrenaline-induced arrhythmia administered 15 mins prior to adrenaline-challenge; assay type: functional; settings: Heart
Summary of the method: (§1)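 Szekeres model in male Wistar rats anaesthetised with thiopental (60 mg/kg ip). Test compound given iv in water (2.5–10 mg/kg) 15 min before adrenaline 20 µg/kg iv. Scored for extrasystoles, bigeminy and mortality; activity means no premature beats and inhibited arrhythmia versus controls.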

Rattus norvegicus [2] = assay: Antiarrhythmic activity in barium chloride-induced Wistar rat arrhythmia model assessed as protection against mortality at 2.5 to 10 mg/kg, iv administered 15 mins prior to barium chloride-challenge; assay type: functional, organism-based; settings: Heart
Summary of the method: (§2)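 Szekeres model in male Wistar rats. Activity is gradual disappearance of arrhythmia with restored sinus rhythm; protection against disturbances and death scored. Groups of 6 animals.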

Rattus norvegicus [3] = assay: Antiarrhythmic activity in iv dosed Wistar rat assessed as protection against barium chloride-induced extrasystoles administered 15 mins prior to barium chloride-challenge; assay type: functional, Heart; summary of the method: as §2
Rattus norvegicus [4] = assay: Hypotensive activity in normotensive Wistar rat assessed as decrease in diastolic blood pressure at 2.5 to 10 mg/kg, iv at 1 min; assay type: organism-based, Artery; parameters: dose 2.5-10 mg/kg, route intravenous; settings: in vivo
Summary of the method: (§3)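 Right carotid artery cannulated with heparin-saline-filled tubing for blood pressure recording. After 5 min stabilisation, compound injected iv into the caudal vein (2.5–10 mg/kg, 1 ml/kg). Systolic and diastolic pressure followed for 60 min. n=6 per group, mean ± SEM, one-way ANOVA.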

Rattus norvegicus [5] = assay: Cardiotoxicity in Wistar rat assessed as effect on QRS interval at 5 mg/kg, iv after 15 mins; assay type: toxicity, organism-based; parameters: dose 5 mg/kg, route intravenous; settings: in vivo, 0.25 h
Summary of the method: (§4)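 Male Wistar rats (180–250 g), anaesthetised with thiopental 60 mg/kg ip. Compound given iv in water at 10 mg/kg, or at a lower starting dose of 5 or 2.5 mg/kg. Standard lead II ECG recorded at 50 mm/s just before dosing and at 1, 5 and 15 min after. Heart rate and P–Q, Q–T and QRS intervals were read. n=6 per group, mean ± SEM, one-way ANOVA.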

Rattus norvegicus [6] = assay: Cardiotoxicity in Wistar rat assessed as effect on QRS interval at 5 mg/kg, iv after 5 mins; assay type: toxicity, organism-based; parameters: dose 5 mg/kg, route intravenous; settings: in vivo; summary of the method: as §4
Rattus norvegicus [7] = assay: Cardiotoxicity in Wistar rat assessed as effect on QRS interval at 5 mg/kg, iv after 1 min; assay type: toxicity, organism-based; parameters: dose 5 mg/kg, route intravenous; settings: in vivo; summary of the method: as §4
Rattus norvegicus [8] = assay: Hypotensive activity in normotensive Wistar rat assessed as decrease in systolic blood pressure at 2.5 to 10 mg/kg, iv at 1 min; assay type: organism-based, Artery; parameters: dose 2.5-10 mg/kg, route intravenous; settings: in vivo; summary of the method: as §3
Rattus norvegicus [9] = assay: Hypotensive activity in normotensive Wistar rat assessed as decrease in systolic blood pressure at 2.5 to 10 mg/kg, iv after 1 min measured up to 60 mins; assay type: organism-based, Artery; parameters: dose 2.5-10 mg/kg, route intravenous; settings: in vivo; summary of the method: as §3
Rattus norvegicus [10] = assay: Cardiotoxicity in Wistar rat assessed as effect on P-Q interval at 5 mg/kg, iv after 15 mins; assay type: toxicity, organism-based; parameters: dose 5 mg/kg, route intravenous; settings: in vivo, 0.25 h; summary of the method: as §4
Rattus norvegicus [11] = assay: Cardiotoxicity in Wistar rat assessed as effect on P-Q interval at 5 mg/kg, iv after 5 mins; assay type: toxicity, organism-based; parameters: dose 5 mg/kg, route intravenous; settings: in vivo; summary of the method: as §4
Rattus norvegicus [12] = assay: Antiarrhythmic activity in Wistar rat assessed as effect on heart beat at 5 mg/kg, iv after 1 min; assay type: functional; summary of the method: as §4
Rattus norvegicus [13] = assay: Cardiotoxicity in Wistar rat assessed as effect on Q-T interval at 5 mg/kg, iv after 15 mins; assay type: toxicity, organism-based; parameters: dose 5 mg/kg, route intravenous; settings: in vivo, 0.25 h; summary of the method: as §4
Rattus norvegicus [14] = assay: Cardiotoxicity in Wistar rat assessed as effect on Q-T interval at 5 mg/kg, iv after 1 min; assay type: toxicity, organism-based; parameters: dose 5 mg/kg, route intravenous; settings: in vivo; summary of the method: as §4
Rattus norvegicus [15] = assay: Antiarrhythmic activity in Wistar rat assessed as protection against adrenaline-induced extrasystoles at 2.5 to 10 mg/kg, iv administered 15 mins prior to adrenaline-challenge; assay type: functional, organism-based; settings: Heart; summary of the method: as §1
[16] = target: T1, Adrenergic receptor alpha-1 (Rattus norvegicus, UniProt P15823+P23944+P43140); assay: Displacement of [3H]prazosin from alpha1 adrenoceptor in rat cerebral cortex after 30 mins by microbeta scintillation counting; assay type: tissue-based
T1 sequence (P15823 whole entry): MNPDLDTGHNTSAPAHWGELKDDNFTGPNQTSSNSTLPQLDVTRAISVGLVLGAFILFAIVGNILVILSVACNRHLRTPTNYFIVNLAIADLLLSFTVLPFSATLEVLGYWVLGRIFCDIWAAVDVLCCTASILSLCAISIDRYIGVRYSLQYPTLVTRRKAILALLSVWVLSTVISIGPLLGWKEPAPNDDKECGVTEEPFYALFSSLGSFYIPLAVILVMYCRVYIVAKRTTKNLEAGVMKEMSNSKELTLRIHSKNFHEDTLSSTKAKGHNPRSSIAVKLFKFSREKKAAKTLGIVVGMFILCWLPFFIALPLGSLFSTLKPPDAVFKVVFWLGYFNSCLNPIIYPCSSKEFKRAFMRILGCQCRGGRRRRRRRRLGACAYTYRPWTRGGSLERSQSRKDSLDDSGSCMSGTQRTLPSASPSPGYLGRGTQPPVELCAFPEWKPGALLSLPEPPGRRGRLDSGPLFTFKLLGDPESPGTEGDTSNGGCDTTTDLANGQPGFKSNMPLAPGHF
T1 sequence (P23944 whole entry): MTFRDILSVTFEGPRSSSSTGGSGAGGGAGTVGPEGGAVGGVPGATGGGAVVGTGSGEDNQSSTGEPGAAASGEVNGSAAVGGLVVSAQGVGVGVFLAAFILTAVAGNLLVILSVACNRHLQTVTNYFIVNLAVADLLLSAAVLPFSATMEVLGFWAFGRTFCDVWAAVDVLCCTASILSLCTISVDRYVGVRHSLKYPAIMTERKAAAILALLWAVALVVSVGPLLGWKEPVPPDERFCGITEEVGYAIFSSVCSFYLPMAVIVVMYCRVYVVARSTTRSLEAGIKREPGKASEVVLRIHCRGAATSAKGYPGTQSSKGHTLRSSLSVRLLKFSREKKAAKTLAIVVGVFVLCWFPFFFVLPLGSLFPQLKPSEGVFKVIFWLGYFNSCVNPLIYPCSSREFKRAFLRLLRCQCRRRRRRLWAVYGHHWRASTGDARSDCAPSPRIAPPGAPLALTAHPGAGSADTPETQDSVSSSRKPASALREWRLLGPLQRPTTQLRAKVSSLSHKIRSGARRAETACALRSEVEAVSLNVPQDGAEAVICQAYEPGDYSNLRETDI
T1 sequence (P43140 whole entry): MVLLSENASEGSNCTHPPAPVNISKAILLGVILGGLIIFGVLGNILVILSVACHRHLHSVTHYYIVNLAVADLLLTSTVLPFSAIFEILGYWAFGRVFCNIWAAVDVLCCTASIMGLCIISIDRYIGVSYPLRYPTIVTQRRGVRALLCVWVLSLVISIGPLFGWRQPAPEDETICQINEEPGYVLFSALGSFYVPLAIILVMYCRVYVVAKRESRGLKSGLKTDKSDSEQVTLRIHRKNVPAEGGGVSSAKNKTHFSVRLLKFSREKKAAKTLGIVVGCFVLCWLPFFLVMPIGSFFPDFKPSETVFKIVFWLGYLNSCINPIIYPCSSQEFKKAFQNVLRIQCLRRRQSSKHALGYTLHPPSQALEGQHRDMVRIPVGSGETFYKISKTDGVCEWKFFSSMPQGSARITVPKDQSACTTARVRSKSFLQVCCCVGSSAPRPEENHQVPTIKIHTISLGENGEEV
Summary of the method: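 Rat cerebral cortex homogenised in ice-cold 50 mM Tris-HCl (pH 7.6 at 25 °C), washed twice at 20000×g and resuspended at 10 mg wet weight/ml. Incubated with [3H]prazosin (19.5 Ci/mmol) and test compound for 30 min at 25 °C. Nonspecific binding defined with 10 µM phentolamine. GF/B filtration, scintillation counting, three-parameter logistic competition fit.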

Rattus norvegicus [17] = assay: Antiarrhythmic activity in Wistar rat assessed as effect on heart beat at 5 mg/kg, iv after 5 mins; assay type: functional; summary of the method: as §4
Rattus norvegicus [18] = assay: Antiarrhythmic activity in Wistar rat assessed as effect on heart beat at 5 mg/kg, iv after 15 mins; assay type: functional; summary of the method: as §4
Rattus norvegicus [19] = assay: Antiarrhythmic activity in Wistar rat assessed as protection against adrenaline-induced bigeminy at 2.5 to 10 mg/kg, iv administered 15 mins prior to adrenaline-challenge; assay type: functional, organism-based; settings: Heart; summary of the method: as §1
Rattus norvegicus [20] = assay: Antiarrhythmic activity in dosed Wistar rat assessed as protection against barium chloride-induced fibrillation administered 15 mins prior to barium chloride-challenge; assay type: functional, Heart; summary of the method: as §2
Rattus norvegicus [21] = assay: Hypotensive activity in normotensive Wistar rat assessed as decrease in diastolic blood pressure at 2.5 to 10 mg/kg, iv after 1 min measured up to 60 mins; assay type: organism-based, Artery; parameters: dose 2.5-10 mg/kg, route intravenous; settings: in vivo; summary of the method: as §3
Rattus norvegicus [22] = assay: Cardiotoxicity in Wistar rat assessed as effect on P-Q interval at 5 mg/kg, iv after 1 min; assay type: toxicity, organism-based; parameters: dose 5 mg/kg, route intravenous; settings: in vivo; summary of the method: as §4
Rattus norvegicus [23] = assay: Cardiotoxicity in Wistar rat assessed as effect on Q-T interval at 5 mg/kg, iv after 5 mins; assay type: toxicity, organism-based; parameters: dose 5 mg/kg, route intravenous; settings: in vivo; summary of the method: as §4
Rattus norvegicus [24] = assay: Antiarrhythmic activity in iv dosed Wistar rat assessed as protection against adrenaline-induced extrasystoles administered 15 mins prior to adrenaline-challenge; assay type: functional, organism-based; settings: Heart; summary of the method: as §1
Rattus norvegicus [25] = assay: Antiarrhythmic activity in iv dosed Wistar rat assessed as protection against adrenaline-induced bigeminy administered 15 mins prior to adrenaline-challenge; assay type: functional, organism-based; settings: Heart; summary of the method: as §1

CN1C(=O)N(CC(O)CN2CCN(c3ccccc3F)CC2)C(c2ccccc2)(c2ccccc2)C1=O.Cl (racemic)
ED50 (Rattus norvegicus [1]): 1.92 mg/kg
Activity (Rattus norvegicus [2]): Active
Activity (Rattus norvegicus [3]): >50%
Activity (Rattus norvegicus [4]): Toxic
Activity (Rattus norvegicus [5]): 16 ms
Activity (Rattus norvegicus [6]): 17 ms
Activity (Rattus norvegicus [7]): 20 ms
Activity (Rattus norvegicus [8]): Toxic
Activity (Rattus norvegicus [9]): Non-toxic
Activity (Rattus norvegicus [10]): 59 ms
Activity (Rattus norvegicus [11]): 62 ms
Activity (Rattus norvegicus [12]): 272 min⁻¹
Activity (Rattus norvegicus [13]): 68 ms
Activity (Rattus norvegicus [14]): 81 ms
Activity (Rattus norvegicus [15]): Active
Ki [16]: 564.6 nM
pKi [16]: 6.25
Activity (Rattus norvegicus [17]): 251 min⁻¹
Activity (Rattus norvegicus [18]): 258 min⁻¹
Activity (Rattus norvegicus [19]): Active
Activity (Rattus norvegicus [20]): >50%
Activity (Rattus norvegicus [21]): Non-toxic
Activity (Rattus norvegicus [22]): 64 ms
Activity (Rattus norvegicus [23]): 74 ms

c1ccc(CC2=NCCN2)cc1 [TOLAZOLINE]
ED50 (Rattus norvegicus [1]): 3.4 mg/kg
Activity (Rattus norvegicus [24]): Active
Activity (Rattus norvegicus [25]): Active
